Series [1] has as its target T1, Serine/threonine-protein kinase B-raf (Homo sapiens, UniProt P15056, V600E). Put plainly: Inhibition of B-Raf V600E mutant after 2 hrs. Particulars: in the assay text read “after 3 hrs” for “after 2 hrs”. The procedure, abridged:
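Raf kinase activity measured with a biotinylated peptide substrate at 30 °C for 3 h. After the stop step, the mixture was incubated 2 h on a streptavidin-coated flashplate and counts were read by scintillation.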

Series [2] concerns the target T1, Serine/threonine-protein kinase B-raf. Put plainly: Inhibition of B-Raf V600E mutant-mediated pERK phosphorylation in human A375 cells after 3 hrs by whole cell ELISA assay. The series is classed as cell-based, A-375. An outline of the steps:
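A375 human melanoma cells (B-Raf V600E) were seeded overnight and exposed to inhibitor for 3 h. Cells were then fixed, permeabilized and blocked overnight. Detection used anti-phospho-ERK antibody for 1 h, then an HRP conjugate, with tetramethylbenzidine read at OD 650 nm.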

Series [3] in a line: Clearance in Sprague-Dawley rat at 0.5 to 1 mg/kg, iv and 10 mg/kg, po. The series is classed as ADME, organism-based. The following applies: in vivo. An outline of the steps: (§1)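 Male SD rats dosed intravenously at 0.5 mg/kg or 1 mg/kg, or orally at 10 mg/kg. Plasma exposure, clearance and oral bioavailability derived from plasma levels.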
Series [4] can be described thus: AUC in Sprague-Dawley rat at 0.5 to 1 mg/kg, iv and 10 mg/kg, po. The following applies: plasma. It counts as ADME, organism-based. The procedure, abridged:
as §1

Series [5] can be described thus: Bioavailability in Sprague-Dawley rat at 0.5 to 1 mg/kg, iv and 10 mg/kg, po. The series is classed as ADME, organism-based. Particulars: in vivo. An outline of the steps:
as §1

The target in series [6] is T1, Serine/threonine-protein kinase B-raf. Put plainly: Inhibition of B-Raf V600E mutant after 3 hrs.
For series [7], the target named is RAF proto-oncogene serine/threonine-protein kinase (Homo sapiens, UniProt P04049). Briefly: Inhibition of C-Raf.
The target in series [8] is T1, Serine/threonine-protein kinase B-raf. Put plainly: Inhibition of B-Raf V600E mutant. An outline of the steps:
(§2)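 Raf kinase reaction with biotinylated peptide substrate run 3 h at 30 °C. After a stop step, the mixture is held 2 h on streptavidin-coated flashplates to capture the substrate, and the plates are read by scintillation counting.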

Series [9] is described as follows: Aqueous solubility of the compound in 50 mM of potassium phosphate buffer at pH 6.8 by turbidimetric method. The series is classed as physicochemical. An outline of the steps: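 Turbidimetric kinetic solubility in 50 mM potassium phosphate buffer, pH 6.8.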
For series [10], the target named is Serine/threonine-protein kinase B-raf (Homo sapiens, UniProt P15056). Briefly: Inhibition of B-Raf. An outline of the steps:
as §2

≈ marks a conversion by molar mass, not a printed value.

T1 sequence (P15056 2-766 V600E limits assumed): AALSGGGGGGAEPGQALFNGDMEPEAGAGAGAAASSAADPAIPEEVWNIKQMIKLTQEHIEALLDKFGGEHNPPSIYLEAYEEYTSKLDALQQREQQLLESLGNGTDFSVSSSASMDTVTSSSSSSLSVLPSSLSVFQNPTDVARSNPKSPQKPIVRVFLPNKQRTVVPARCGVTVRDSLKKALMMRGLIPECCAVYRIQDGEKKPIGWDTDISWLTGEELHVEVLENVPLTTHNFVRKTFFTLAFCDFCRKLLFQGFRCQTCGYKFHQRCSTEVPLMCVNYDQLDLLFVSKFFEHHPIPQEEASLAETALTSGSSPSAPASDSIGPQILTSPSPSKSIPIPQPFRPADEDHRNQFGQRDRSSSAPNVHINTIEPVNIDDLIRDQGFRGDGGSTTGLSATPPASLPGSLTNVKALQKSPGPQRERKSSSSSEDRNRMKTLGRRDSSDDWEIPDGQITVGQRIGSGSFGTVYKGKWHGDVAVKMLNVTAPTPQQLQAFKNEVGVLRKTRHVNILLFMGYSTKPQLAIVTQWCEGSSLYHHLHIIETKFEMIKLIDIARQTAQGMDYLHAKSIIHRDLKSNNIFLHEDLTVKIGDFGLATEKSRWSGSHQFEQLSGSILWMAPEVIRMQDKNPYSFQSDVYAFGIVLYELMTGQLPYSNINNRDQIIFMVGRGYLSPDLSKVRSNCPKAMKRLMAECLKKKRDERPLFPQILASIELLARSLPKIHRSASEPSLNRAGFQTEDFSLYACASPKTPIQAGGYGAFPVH
Sequence of RAF proto-oncogene serine/threonine-protein kinase (P04049 whole entry): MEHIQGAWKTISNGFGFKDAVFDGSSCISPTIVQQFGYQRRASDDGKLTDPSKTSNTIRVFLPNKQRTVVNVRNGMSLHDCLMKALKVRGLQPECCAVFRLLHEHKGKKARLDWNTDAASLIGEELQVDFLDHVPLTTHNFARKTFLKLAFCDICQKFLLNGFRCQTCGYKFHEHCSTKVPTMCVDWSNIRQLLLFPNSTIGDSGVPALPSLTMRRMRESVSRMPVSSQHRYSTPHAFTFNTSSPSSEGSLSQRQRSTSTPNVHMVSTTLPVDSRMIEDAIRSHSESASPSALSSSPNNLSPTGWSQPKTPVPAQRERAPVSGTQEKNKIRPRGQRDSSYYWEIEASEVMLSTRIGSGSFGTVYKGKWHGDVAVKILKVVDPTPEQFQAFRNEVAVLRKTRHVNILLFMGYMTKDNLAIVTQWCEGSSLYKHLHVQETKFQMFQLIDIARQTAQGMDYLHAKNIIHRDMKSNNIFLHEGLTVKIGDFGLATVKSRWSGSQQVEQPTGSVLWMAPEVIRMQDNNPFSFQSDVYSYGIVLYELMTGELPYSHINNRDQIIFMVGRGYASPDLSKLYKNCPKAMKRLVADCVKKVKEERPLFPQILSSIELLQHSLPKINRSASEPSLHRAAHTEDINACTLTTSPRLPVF
Sequence of Serine/threonine-protein kinase B-raf (Homo sapiens, UniProt P15056) (P15056 whole entry): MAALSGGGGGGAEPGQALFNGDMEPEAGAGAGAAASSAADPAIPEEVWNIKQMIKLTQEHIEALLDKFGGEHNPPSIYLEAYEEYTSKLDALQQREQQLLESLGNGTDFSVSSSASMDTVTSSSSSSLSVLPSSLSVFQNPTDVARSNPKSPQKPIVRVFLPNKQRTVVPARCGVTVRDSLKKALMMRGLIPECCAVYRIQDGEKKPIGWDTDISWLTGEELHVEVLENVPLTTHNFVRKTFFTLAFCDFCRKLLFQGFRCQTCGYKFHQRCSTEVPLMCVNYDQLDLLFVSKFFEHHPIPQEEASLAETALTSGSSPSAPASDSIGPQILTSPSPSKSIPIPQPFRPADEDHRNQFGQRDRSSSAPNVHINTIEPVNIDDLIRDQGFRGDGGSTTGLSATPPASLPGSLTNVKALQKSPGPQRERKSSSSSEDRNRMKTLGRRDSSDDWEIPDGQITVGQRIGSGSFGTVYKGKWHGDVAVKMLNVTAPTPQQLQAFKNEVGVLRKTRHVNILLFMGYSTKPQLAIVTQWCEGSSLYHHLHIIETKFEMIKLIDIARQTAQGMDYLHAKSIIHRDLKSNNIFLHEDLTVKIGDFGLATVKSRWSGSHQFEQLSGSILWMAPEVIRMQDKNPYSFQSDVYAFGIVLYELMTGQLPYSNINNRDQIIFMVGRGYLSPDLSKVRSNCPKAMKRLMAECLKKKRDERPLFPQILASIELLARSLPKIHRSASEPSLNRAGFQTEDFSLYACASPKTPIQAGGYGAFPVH

On to `O=C(c1ccc(-c2ccccn2)s1)N1N=C(c2cncc(CO)c2)CC1c1ccccc1O` (racemic), for which the values for the 50% inhibitory concentration (IC50) in series [1] and in series [2] were 3 nM and 39 nM, respectively.
As to `Nc1cncc(C2=NN(C(=O)c3ccc(-c4ccccn4)s3)C(c3c(O)cccc3F)C2)c1` (racemic), the half-maximal inhibitory concentration (IC50) in series [1] worked out at 3 nM; in [2], 18 nM.
On to `NCc1ccccc1-c1ccc(C(=O)N2N=C(c3cccnc3)CC2c2c(O)cccc2F)s1` (racemic), for which the IC50 in series [1] amounted to 7 nM; in [2], 85 nM. For the same compound, the clearance in [3] was 26.7 mL/min/kg. Further, the AUC in series [4] is 11 µM·h. The bioavailability in series [5] worked out at 85%.
As to `NCc1ccccc1-c1ccc(C(=O)N2N=C(c3cncc(F)c3)CC2c2ccccc2O)s1` (racemic), the values for the IC50 in series [2] and in series [6] were 180 nM and 21 nM, respectively.
In the case of `O=C(c1ccc(-c2ccc3c(c2)CNCC3)s1)N1N=C(c2cccnc2)CC1c1c(O)cccc1F` (racemic), the IC50 is 3 nM in [1] and 21 nM in series [2].
As to `O=C(c1ccco1)N1N=C(c2cccnc2)CC1c1ccccc1O` (racemic), the IC50 in series [2] is 1800 nM; in series [6] it was 200 nM.
In the case of `NCc1cccc(-c2ccc(C(=O)N3N=C(c4cccnc4)CC3c3ccccc3O)s2)c1` (racemic), the results for the IC50 in series [1] and in series [2] were 6 nM and 390 nM, respectively.
In series [1], `O=C(c1ccc(-c2ccccn2)s1)N1N=C(c2cccnc2)CC1c1ccccc1` (racemic) came in with an IC50 of 799 nM.
Consider `O=C(c1ccc(-c2ccc(CO)cc2)s1)N1N=C(c2cccnc2)CC1c1ccccc1O` (racemic), for which the IC50 in series [1] stood at 5 nM; in series [2], 140 nM.
With `O=C(c1ccc(-c2ccc3c(c2)CCNC3)s1)N1N=C(c2cccnc2)CC1c1ccccc1O` (racemic), the results for the concentration for half-maximal inhibition (IC50) in series [1] and in [2] were 5 nM and 21 nM, respectively.
For `O=C(c1ccc(-c2ccccn2)s1)N1N=C(c2cccnc2)CC1c1ccc(F)cc1O` (racemic), in that order: 11 nM and 1400 nM.
With `Cn1cc(-c2ccc(C(=O)N3N=C(c4cccnc4)CC3c3ccccc3O)s2)cn1` (racemic), the IC50 in series [1] was determined as 9 nM; in [2], 89 nM.
`CC(=O)Nc1cncc(C2=NN(C(=O)c3ccc(-c4ccccn4)s3)C(c3ccccc3O)C2)c1` (racemic): the IC50 came out at 3 nM in [1] and 63 nM in series [2].
For `O=C(c1ccc(-c2cccc(CN3CCCC3)c2)s1)N1N=C(c2cccnc2)CC1c1ccccc1O` (racemic), in that order: 6 nM and 110 nM.
Regarding `NCc1ccccc1-c1ccc(C(=O)N2N=C(c3cccnc3)CC2c2ccccc2O)s1` (racemic), the IC50 in [1] was determined as 10 nM; in series [2], 270 nM. This compound also showed a clearance in [3] of 65 mL/min/kg. In series [4], this compound returned an AUC of 4.9 µM·h. The bioavailability in series [5] amounted to 76%.
As to `O=C(c1ccc(-c2ccc3c(c2)CNC3)s1)N1N=C(c2cccnc2)CC1c1ccccc1O` (racemic), the IC50 in [1] is 4 nM; in series [2] it was 19 nM. Besides, the clearance in series [3] was 58.3 mL/min/kg. In series [4], this compound registered an AUC of 0.89 µM·h. The same compound registered a bioavailability in [5] of 14%.
With `NCc1ccccc1-c1ccc(C(=O)N2N=C(c3cncc(N)c3)CC2c2ccccc2O)s1` (racemic), the IC50 amounted to 7 nM in series [1] and 64 nM in series [2].
Turning to `Cc1nc(-c2ccc(C(=O)N3N=C(c4cccnc4)CC3c3ccccc3O)s2)cs1` (racemic), the IC50 in series [1] is 7 nM; in [2], 210 nM.
Taken in the same sequence, the figures for `NCc1ccc(-c2ccc(C(=O)N3N=C(c4cccnc4)CC3c3c(O)cccc3F)s2)cc1` (racemic) were 3 nM and 37 nM.
For `O=C(c1ccc(-c2ccccn2)s1)N1N=C(c2cccnc2)CC1c1cc(F)ccc1O` (racemic), in that order: 7 nM and 680 nM.
Taken in the same sequence, the figures for `Cc1ccccc1-c1ccc(C(=O)N2N=C(c3cccnc3)CC2c2ccccc2O)s1` (racemic) were 79 nM and 1500 nM.
In series [3], `O=C(c1ccc(-c2ccc3c(c2)CNC3)s1)N1N=C(c2cccnc2)CC1c1c(O)cccc1F` (racemic) gave a clearance of 15 mL/min/kg. The compound further displayed an AUC in series [4] of 8.4 µM·h. The same compound registered a bioavailability in [5] of 37%. In addition, the IC50 in series [2] is 60 nM; in series [6], 2 nM.
Consider `O=C(c1ccc(-c2cccc(CN3CCCC3)c2)s1)N1N=C(c2cccnc2)CC1c1c(O)cccc1F` (racemic), for which the results for the IC50 in series [1] and in series [2] were 8 nM and 41 nM, respectively.
Turning to `NCc1ccc(-c2ccc(C(=O)N3N=C(c4cccnc4)CC3c3ccccc3O)s2)cc1` (racemic), the results for the half-inhibitory concentration (IC50) in series [1] and in [2] were 5 nM and 82 nM, respectively.
Regarding `Nc1cncc(C2=NN(C(=O)c3ccc(-c4ccccn4)s3)C(c3ccccc3O)C2)c1` (racemic), the IC50 in series [1] was 3 nM; in [2] it was 31 nM.
In the case of `O=C(c1ccc(-c2ccccn2)s1)N1N=C(c2cccnc2)CC1c1ccccc1O` (racemic), the IC50 in [7] was 27 nM; in series [8], 23 nM; in series [2], 180 nM; in series [6], 23 nM; in [10], 17 nM. For the same compound, the solubility (kinetic) in [9] is 5.8 µg/mL (≈ 13.6 µM).
Take `O=C(c1ccc(-c2ccccn2)s1)N1N=C(c2cccnc2)CC1c1cccc(O)c1` (racemic): the IC50 in series [1] was 670 nM; in [2] it was above 25000 nM.
Consider `O=C(c1ccc(-c2ccccn2)s1)N1N=C(c2cccnc2)CC1c1c(O)cccc1F` (racemic), for which the half-maximal inhibitory concentration (IC50) was determined as 5 nM in series [1] and 80 nM in series [2].
`O=C(c1ccc(-c2ccccn2)s1)N1N=C(c2cccnc2)CC1c1ccccc1O` (single isomer, unassigned; enantiomer 1): in [2], 280 nM corresponded to half-maximal inhibition (IC50).
Take `O=C(c1ccc(-c2ccc3c(c2)CCNC3)s1)N1N=C(c2cccnc2)CC1c1c(O)cccc1F` (racemic): the IC50 in [1] was determined as 3 nM; in series [2], 34 nM.
On to `NCc1ccccc1-c1ccc(C(=O)N2N=C(c3cncc(N)c3)CC2c2c(O)cccc2F)s1` (racemic), for which the half-maximal inhibitory concentration (IC50) was found to be 4 nM in series [1] and 56 nM in [2].
Regarding `O=C(c1ccc(-c2ccc3c(c2)CNC3)s1)N1N=C(c2cncc(CO)c2)CC1c1c(O)cccc1F` (racemic), the results for the IC50 in series [1] and in [2] were 3 nM and 120 nM, respectively.
As to `O=C(c1ccc(-c2ccc3c(c2)CNCC3)s1)N1N=C(c2cccnc2)CC1c1ccccc1O` (racemic), the IC50 in [1] was found to be 4 nM; in [2], 25 nM.
Compound `O=C(c1ccc(-c2cccc3c2CCNC3)s1)N1N=C(c2cccnc2)CC1c1c(O)cccc1F` (racemic) gave a clearance in [3] of 11.7 mL/min/kg. Also, the AUC in series [4] turned out to be 26 µM·h. In addition, the bioavailability in series [5] is 89%. Moreover, the midpoint of inhibition in [2], the IC50, lay at 180 nM.
In series [2], `O=C(c1ccc(-c2ccccn2)s1)N1N=C(c2cccnc2)CC1c1ccccc1O` (single isomer, unassigned; enantiomer 2) displayed an IC50 of 14000 nM.
For the compound `O=C(c1ccc(-c2ccccn2)s1)N1N=C(c2cccnc2)CC1c1cccc(F)c1O` (racemic), the IC50 in series [1] is 13 nM; in series [2], 1400 nM.
In the case of `Cn1cc(-c2ccc(C(=O)N3N=C(c4cccnc4)CC3c3c(O)cccc3F)s2)cn1` (racemic), the concentration for half-maximal inhibition (IC50) is 3 nM in [1] and 55 nM in series [2].

Usually IC50 stands for the concentration needed to halve the response being measured. Low readings indicate greater potency in that assay, high ones weaker potency in that assay. The term AUC denotes the area under the concentration-time curve, a measure of exposure. The bioavailability is dose-corrected exposure relative to a reference, in per cent. Low readings indicate little systemic uptake, high ones much systemic uptake. As usually defined, the solubility (kinetic) is the concentration staying in solution when a stock, usually in DMSO, is diluted into the medium.

Source of the values: ChEMBL document CHEMBL1777679, “Discovery and optimization of pyrazoline compounds as B-Raf inhibitors” (Bioorg Med Chem Lett, 2010).
